Tests used:
[1] = Incorporation of infused FAA into brain lipids of unanesthetized mice; assay type: in vivo, C57BL/6J male mice
[2] = Plasma kinetics of FAA during 5-min intravenous infusion in unanesthetized mice; assay type: in vivo, C57BL/6J male mice; conditions: for plasma area under the curve: 5-min intravenous infusion, mice
In short: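 Male C57BL/6J mice, 2–3 mo, unanesthetized after 3 h recovery at 37°C. Test compound (0.3 or 1.6 nmol per mouse) in HEPES–fatty acid-free BSA (50 mg/mL, pH 7.4) was infused intravenously at variable rate for 5 min. Arterial plasma was sampled at 0–4.9 min, Folch-extracted, pentafluorobenzyl-derivatized, and analysed by NCI GC/MS against a 17:0 internal standard. AUC was derived by trapezoidal integration; n = 2–3.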

- FAA detected in brain UFA, triglyceride and cholesteryl ester fractions ([1]; end of 5-min infusion, mouse brain): < 0.01 nmol/g
- plasma area under the curve ([2]; high dose (1.6 nmol)): 0.236 ± 0.0189 µM·h
- plasma area under the curve ([2]; low dose (0.3 nmol)): 0.0297 ± 0.0217 µM·h
Compound: O=C(O)CCC/C=C\C/C=C\C/C=C\C/C=C\CCCCCF [FAA, 20-Fluoroarachidonic Acid]
- FAA concentration within brain phospholipids (rank order) ([1]; both doses, end of 5-min infusion, Fig. 2A): highest in PtdIns and ChoGlp, followed by EtnGlp and PtdSer
- incorporation coefficient k*, high versus low infusion dose ([1]; brain lipids, 0.3 vs 1.6 nmol, Fig. 3): lower for the high-infusion dose than for the low-infusion dose
- FAA concentration in plasma over time ([2]; 0.3 or 1.6 nmol infused intravenously over 5 min, Fig. 1): increased over time in a dose-dependent manner
